Consider one compound from article PMC6172054 (Cancer Science, 2018).

Where two headings read alike, the source gives them in different places.

Data set [1] relates to multiple myeloma. To be noted: twice weekly carfilzomib monotherapy 20/45 or 20/56 mg/m^2; cited from earlier work.
Data set [2] has as its system multiple myeloma. To be noted: twice weekly carfilzomib monotherapy 20/27 mg/m^2; cited from earlier work.
A short description of data set [3]: Plasma pharmacokinetics of carfilzomib after 30-minute intravenous infusion. The data set is classed as in vivo, human. As to conditions: for AUClast / T1/2 (terminal elimination half-life): mean ± SD, SD; for Tmax: median (minimum-maximum). The gist of the method:
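Relapsed/refractory myeloma patients got a 30-min IV infusion of test compound with dexamethasone 40 mg. Plasma was sampled on Days 1 (20 mg/m2) and 15 (70 mg/m2) of Cycle 1: pre-infusion, 5 and 15 min after start, just before end, then 5, 15, 30 min and 1, 2, 4 h post-infusion. Per-patient parameters were summarised as mean ± SD, Tmax as median (min–max).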

[4] abbreviates: Day 1 of Cycle 1, carfilzomib 20 mg/m^2 iv, N = 6.
Setting [5] is: Day 15 of Cycle 1, carfilzomib 70 mg/m^2 iv, N = 5.

Take `CC(C)C[C@H](NC(=O)[C@H](CCc1ccccc1)NC(=O)CN1CCOCC1)C(=O)N[C@@H](Cc1ccccc1)C(=O)N[C@@H](CC(C)C)C(=O)[C@@]1(C)CO1` [carfilzomib]: the ORR in the data set with multiple myeloma [1] was 57.1%. In addition, the ORR with multiple myeloma [2] is on record as 22.5%. For the same compound, in data set [3] (setting [4]), the AUClast was determined as 355 ± 120 ng·h/mL, the “T1/2 (terminal elimination half-life)” value was found to be 41 ± 15.1 min and the Tmax is on record as 0.575 (0.250‐0.617) h. For the same compound, in data set [3] (setting [5]), the AUClast came out at 1250 ± 285 ng·h/mL, the “T1/2 (terminal elimination half-life)” value was found to be 54 ± 4.44 min and the Tmax is given as 0.467 (0.250‐0.617) h.
